The values that follow come from ChEMBL document CHEMBL5661964, “Selective in vivo and in vitro effects of a small molecule inhibitor of cyclin-dependent kinase 4” (J Natl Cancer Inst, 2001).

Assay [1] relates to U2OS. In words: Induction of cell cycle arrest in human U2OS cells assessed as percentage of cells at G0/G1 phase, cells were released from mimosine block prior to compound addition at 5 uM after 16 hrs by flow cytometry analysis (reference value: 17.2%). The class given is functional. (In general: In flow cytometry, cells or beads pass a laser one at a time.)
Assay [2] relates to U2OS. In words: Induction of cell cycle arrest in human U2OS cells expressing pRb assessed as percentage of cells at S phase at 10 uM after 24 hrs by flow cytometry analysis (reference value: 19.9%). It counts as functional.
For assay [3], the system named is NIH3T3. In words: Induction of cell cycle arrest in mouse NIH3T3 cells expressing pRb-negative assessed as percentage of cells at G0/G1 phase at 10 uM after 24 hrs by flow cytometry analysis (reference value: 43.5%). It counts as functional.
In the next assay the test system is HCT-116. Briefly: Induction of cell cycle arrest in human HCT-116 cells assessed as number of cells at S phase at 10 uM after 24 hrs in presence of 10% serum by flow cytometry analysis (reference value: 36.3%). The class given is functional. An outline of the steps:
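HCT116 cells in McCoy's 5A were serum-starved 72 h in 0.1% serum, then released for 24 h into 10% serum with or without compound. They were fixed in 70% ethanol, RNase-treated (3 mg/mL, 30 min, 37 °C) and stained with 50 μg/mL propidium iodide. Flow cytometry on FL-2 area with doublet gating gave the percentages in sub-G1, G0/G1, S and G2/M.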

The subject of assay [4] is U2OS. In words: Induction of cell cycle arrest in human U2OS cells assessed as percentage of cells at S phase, cells were released from mimosine block prior to compound addition at 10 uM after 16 hrs by flow cytometry analysis (reference value: 33%). It counts as functional.
The target of assay [5] is Cyclin-dependent kinase 5/CDK5 activator 1 (Homo sapiens, UniProt Q00535). In words: Inhibition of GST-tagged human CDK5/p35 expressed in baculovirus infected Sf9 cells using retinoblastoma protein in presence of ATP. The gist of the method:
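Cdk holoenzymes (Cdk with GST-cyclin or activator), expressed in Sf9 insect cells and purified on glutathione-Sepharose, were combined 1:1. Radiometric reactions used [33P]ATP with GST-pRb(152), the C-terminal 152-residue pRb fragment, as substrate. Label was quantified by phosphorimager. Ten inhibitor concentrations from 0 to 100 μM were run in duplicate across three independent experiments. IC50 came from plotting percent incorporation relative to the no-inhibitor reaction against concentration.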

In assay [6] the test system is U2OS. Briefly: Induction of cell cycle arrest in human U2OS cells assessed as percentage of cells at SubG1 phase, cells were released from mimosine block prior to compound addition at 10 uM after 16 hrs by flow cytometry analysis (reference value: 2.2%). It counts as functional.
The subject of assay [7] is U2OS. In words: Induction of cell cycle arrest in human U2OS cells expressing pRb negative assessed as percentage of cells at G0/G1 phase at 10 uM after 24 hrs by flow cytometry analysis (reference value: 42.5%). It counts as functional.
Assay [8] deals with NIH3T3. Briefly: Induction of cell cycle arrest in mouse NIH3T3 cells expressing pRb-negative assessed as percentage of cells at G0/G1 phase at 5 uM after 24 hrs by flow cytometry analysis (reference value: 43.5%). The class given is functional.
Assay [9] has as its system U2OS. In words: Induction of cell cycle arrest in human U2OS cells assessed as percentage of cells at G0/G1 phase, cells were released from mimosine block prior to compound addition at 5 uM after 38 hrs by flow cytometry analysis (reference value: 39.6%). The class given is functional.
Assay [10] relates to U2OS. Briefly: Induction of cell cycle arrest in human U2OS cells assessed as percentage of cells at G2/M phase, cells were released from mimosine block prior to compound addition at 10 uM after 38 hrs by flow cytometry analysis (reference value: 32.3%). The class given is functional.
Another assay concerns MRC5. Briefly: Induction of cell cycle arrest in human MRC5 cells assessed as number of cells at S phase at 10 uM after 24 hrs in presence of 10% serum by flow cytometry analysis (reference value: 16.1%). The class given is functional.
The test system of assay [11] is U2OS. Briefly: Induction of cell cycle arrest in human U2OS cells assessed as percentage of cells at S phase, cells were released from quinidine block prior to compound addition at 10 uM after 24 hrs by flow cytometry analysis (reference value: 21.39%). It counts as functional.

SMILES strings stand for the structures.

Cyclin-dependent kinase 5/CDK5 activator 1, sequence (Q00535 whole entry, the tested form may be a part): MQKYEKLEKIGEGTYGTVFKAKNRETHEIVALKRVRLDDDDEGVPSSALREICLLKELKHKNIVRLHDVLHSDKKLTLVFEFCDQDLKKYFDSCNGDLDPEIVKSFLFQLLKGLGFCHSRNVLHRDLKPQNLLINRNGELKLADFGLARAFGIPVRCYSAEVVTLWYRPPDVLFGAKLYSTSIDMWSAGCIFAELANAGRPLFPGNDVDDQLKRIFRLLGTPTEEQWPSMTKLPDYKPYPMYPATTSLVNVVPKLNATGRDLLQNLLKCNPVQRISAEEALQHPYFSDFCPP
Cyclin-dependent kinase 5/CDK5 activator 1, sequence (Q15078 whole entry, further chain, the tested form may be a part): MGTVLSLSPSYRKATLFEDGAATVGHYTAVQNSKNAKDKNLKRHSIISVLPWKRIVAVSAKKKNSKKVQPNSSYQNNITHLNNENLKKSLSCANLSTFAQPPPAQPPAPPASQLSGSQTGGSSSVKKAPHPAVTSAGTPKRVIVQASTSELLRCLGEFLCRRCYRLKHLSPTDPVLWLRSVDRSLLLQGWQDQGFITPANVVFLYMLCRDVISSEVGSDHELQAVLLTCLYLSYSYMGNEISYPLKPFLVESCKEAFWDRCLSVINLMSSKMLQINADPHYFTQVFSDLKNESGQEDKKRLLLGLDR

As usually defined, the IC50 is the point on the concentration scale where inhibition reaches its midpoint. Regarding `CCNc1cc(N[C@H]2CC[C@H](O)CC2)nc(Nc2ccc3c(ccn3Cc3ccccc3)c2)n1`, the Activity in the assay with U2OS [1] is given as 17.2%; with U2OS [2], 3.6%; in the assay on NIH3T3 [3] it was 48.7%; in the assay with HCT-116, 22.6%; in the assay on U2OS [4], 29.5%; in the assay with U2OS [6] it was 21.8%. In addition, the Activity in the assay with U2OS [7] worked out at 42.8%; with NIH3T3 [8] it was 49.8%; in the assay with U2OS [9] it was 34.8%; with U2OS [10] it was 13.9%; in the assay on MRC5, 2.4%; in the assay with U2OS [11], 7.6%. For the same molecule, in assay [5], the half-maximal inhibitory concentration (IC50) was 25 µM.
